Converted amounts (≈) assume the structure as drawn.
Key:
Streptococcus pneumoniae [1] = test: Antibacterial activity against daptomycin sensitive Streptococcus pneumoniae 402 by CLSI method; assay type: functional
Procedure, shortened: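 S. pneumoniae MIC in CaCl2-supplemented Mueller-Hinton broth (50 mg/liter) with 5% lysed horse blood, following CLSI methods. Colonies were grown on sheep-blood agar at 37°C under 5% CO2. Assay incubation was at 37°C under 5% CO2 without aeration.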

Staphylococcus aureus [2] = test: Antibacterial activity against Staphylococcus aureus 42 in presence of 1% bovine pulmonary surfactant by CLSI method; assay type: functional; conditions: Staphylococcus aureus, 42, Pulmonary surfactant
Procedure, shortened: (§1)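 Broth MIC in Mueller-Hinton broth with 50 mg/liter CaCl2, run with or without 1% bovine pulmonary surfactant, following CLSI methods. Colonies came from frozen stocks streaked on sheep-blood tryptic soy agar (37°C, ~24 h). Incubation was at 37°C with rotation at 200 rpm. The ratio is MIC with surfactant divided by MIC without.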

Escherichia coli = test: Antibacterial activity against imp4213 mutant Escherichia coli BAS849 by CLSI method; assay type: functional
Procedure, shortened: (§2)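 MICs were determined by CLSI broth methods in Mueller-Hinton broth with 50 mg/liter CaCl2, with or without 1% bovine pulmonary surfactant. Inocula came from single colonies streaked from glycerol stocks onto blood agar and grown at 37°C for ~24 h. Cultures were incubated at 37°C with rotation at 200 rpm.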

Enterococcus faecalis [3] = test: Antibacterial activity against daptomycin resistant Enterococcus faecalis 312 by CLSI method; assay type: functional; procedure, shortened: as §2
Staphylococcus aureus [4] = test: Antibacterial activity against daptomycin resistant Staphylococcus aureus 1695 by CLSI method; assay type: functional; procedure, shortened: as §2
Enterococcus faecium [5] = test: Antibacterial activity against daptomycin resistant Enterococcus faecium 384 by CLSI method; assay type: functional; procedure, shortened: as §2
Staphylococcus aureus [6] = test: Antibacterial activity against daptomycin sensitive and methicillin resistant Staphylococcus aureus MW2 by CLSI method; assay type: functional; procedure, shortened: as §2
Staphylococcus aureus [7] = test: Antibacterial activity against daptomycin sensitive and methicillin resistant Staphylococcus aureus 399 by CLSI method; assay type: functional; procedure, shortened: as §2
Staphylococcus aureus [8] = test: Ratio of MIC for Staphylococcus aureus 42 in presence of 1% bovine pulmonary surfactant to MIC for Staphylococcus aureus 42 in absence of 1% bovine pulmonary surfactant; assay type: functional; procedure, shortened: as §1
Staphylococcus aureus [9] = test: Antibacterial activity against Staphylococcus aureus 42 in absence of 1% bovine pulmonary surfactant by CLSI method; assay type: functional; conditions: Staphylococcus aureus, 42, Pulmonary surfactant; procedure, shortened: as §1
Staphylococcus aureus [10] = test: Antibacterial activity against daptomycin sensitive and methicillin susceptible Staphylococcus aureus 42 by CLSI method; assay type: functional; procedure, shortened: as §2
Enterococcus faecalis [11] = test: Antibacterial activity against daptomycin sensitive Enterococcus faecalis 201 by CLSI method; assay type: functional; procedure, shortened: as §1
Staphylococcus aureus [12] = test: Antibacterial activity against methicillin resistant Staphylococcus aureus 1616 by CLSI method; assay type: functional; procedure, shortened: as §2
Enterococcus faecium [13] = test: Antibacterial activity against daptomycin sensitive Enterococcus faecium 14 by CLSI method; assay type: functional; procedure, shortened: as §1
Streptococcus pneumoniae [14] = test: Antibacterial activity against Streptococcus pneumoniae infected in CD1 mouse pneumonia model assessed as lung bacterial load at 6.25 mg/kg, sc administered at 1 and 4 hrs after bacterial challenge measured 24 hrs post infection (reference value: 2.69x10^8 CFU/ml); conditions: route subcutaneous
Streptococcus pneumoniae [15] = test: Antibacterial activity against Streptococcus pneumoniae infected in CD1 mouse pneumonia model assessed as lung bacterial load at 12.5 mg/kg, sc administered at 1 and 4 hrs after bacterial challenge measured 24 hrs post infection (reference value: 2.69x10^8 CFU/ml); conditions: route subcutaneous
Streptococcus pneumoniae [16] = test: Antibacterial activity against Streptococcus pneumoniae infected in CD1 mouse pneumonia model assessed as lung bacterial load at 25 mg/kg, sc administered at 1 and 4 hrs after bacterial challenge measured 24 hrs post infection (reference value: 2.69x10^8 CFU/ml); conditions: route subcutaneous

## CC[C@H](C)[C@@H]1NC(=O)[C@H]([C@H](C)CC(=O)O)NC(=O)[C@@H](CC(N)=O)NC(=O)CNC(=O)[C@@H]([C@H](OC)C(=O)O)NC(=O)[C@@H](CO)NC(=O)[C@H](CC(=O)O)NC(=O)[C@H](C)NC(=O)CN(C)C(=O)[C@@H](NC(=O)[C@@H](NC(=O)[C@@H](CCC(=O)O)NC(=O)[C@H](Cc2c[nH]c3ccccc23)NC(=O)CCCCCCCC(C)C)[C@H](O)C(N)=O)[C@H](C)OC1=O
Streptococcus pneumoniae [1]
  MIC: 0.25 µg/mL (≈ 0.153 µM)
Staphylococcus aureus [2]
  MIC: 16 µg/mL
Escherichia coli
  MIC: 16 µg/mL (≈ 9.81 µM)
Enterococcus faecalis [3]
  MIC: 128 µg/mL (≈ 78.4 µM)
Staphylococcus aureus [4]
  MIC: 4 µg/mL (≈ 2.45 µM)
Enterococcus faecium [5]
  MIC: 32 µg/mL (≈ 19.6 µM)
Staphylococcus aureus [6]
  MIC: 0.5 µg/mL (≈ 0.306 µM)
Staphylococcus aureus [7]
  MIC: 1 µg/mL (≈ 0.613 µM)
Staphylococcus aureus [8]
  Ratio: 16
Staphylococcus aureus [9]
  MIC: 1 µg/mL (≈ 0.613 µM)
Staphylococcus aureus [10]
  MIC: 1 µg/mL (≈ 0.613 µM)
Enterococcus faecalis [11]
  MIC: 4 µg/mL (≈ 2.45 µM)
Staphylococcus aureus [12]
  MIC: 8 µg/mL (≈ 4.9 µM)
Enterococcus faecium [13]
  MIC: 4 µg/mL (≈ 2.45 µM)

## CCCCCCCCCC(=O)N[C@@H](Cc1c[nH]c2ccccc12)C(=O)N[C@H](CC(N)=O)C(=O)N[C@@H](CC(=O)O)C(=O)N[C@@H]1C(=O)NCC(=O)N[C@@H](CCCN)C(=O)N[C@@H](CC(=O)O)C(=O)N[C@H](C)C(=O)N[C@@H](CC(=O)O)C(=O)NCC(=O)N[C@H](CO)C(=O)N[C@@H]([C@H](C)CC(=O)O)C(=O)N[C@@H](CC(=O)c2ccccc2N)C(=O)O[C@@H]1C
Streptococcus pneumoniae [1]
  MIC: 0.25 µg/mL (≈ 0.154 µM)
Staphylococcus aureus [2]
  MIC: 64 µg/mL
Escherichia coli
  MIC: 128 µg/mL (≈ 79 µM)
Enterococcus faecalis [3]
  MIC: 128 µg/mL (≈ 79 µM)
Staphylococcus aureus [4]
  MIC: 4 µg/mL (≈ 2.47 µM)
Enterococcus faecium [5]
  MIC: 32 µg/mL (≈ 19.7 µM)
Staphylococcus aureus [6]
  MIC: 1 µg/mL (≈ 0.617 µM)
Staphylococcus aureus [7]
  MIC: 0.5 µg/mL (≈ 0.309 µM)
Staphylococcus aureus [8]
  Ratio: 128
Staphylococcus aureus [9]
  MIC: 0.5 µg/mL (≈ 0.309 µM)
Staphylococcus aureus [10]
  MIC: 1 µg/mL (≈ 0.617 µM)
Enterococcus faecalis [11]
  MIC: 2 µg/mL (≈ 1.23 µM)
Staphylococcus aureus [12]
  MIC: 16 µg/mL (≈ 9.87 µM)
Enterococcus faecium [13]
  MIC: 2 µg/mL (≈ 1.23 µM)

## CN[C@H](CC(C)C)C(=O)N[C@H]1C(=O)N[C@@H](CC(N)=O)C(=O)N[C@H]2C(=O)N[C@H]3C(=O)N[C@H](C(=O)N[C@H](C(=O)O)c4cc(O)cc(O)c4-c4cc3ccc4O)[C@H](O)c3ccc(c(Cl)c3)Oc3cc2cc(c3O[C@@H]2O[C@H](CO)[C@@H](O)[C@H](O)[C@H]2O[C@H]2C[C@](C)(N)[C@H](O)[C@H](C)O2)Oc2ccc(cc2Cl)[C@H]1O [VANCOMYCIN]
Streptococcus pneumoniae [14]
  CFU/ml: 1.81e+07
Streptococcus pneumoniae [15]
  CFU/ml: 285000
Streptococcus pneumoniae [16]
  CFU/ml: 9
